Reference: ChEMBL document CHEMBL1131115, “Strategies to target kyotorphin analogues to the brain” (1998)
Where a SMILES comes first, the peptide text is derived from it.

species on record: Rattus norvegicus; assay: Compound was evaluated for brain targeted delivery system by Tail flick latency as an index of spinal cord mediated analgesia in rats; assay type: functional
How it was run: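 Male Sprague-Dawley rats, 250-300 g, housed singly at ~25 °C. Compounds in 0.2 mL propylene glycol:DMSO (2:1) given iv via tail vein, 0.0223 mmol/kg (equivalent to 7.5 mg/kg kyotorphin); dose-response range 0.0030-0.0223 mmol/kg. Tail-flick meter, beam set for 7-8 s baseline latency. Baseline 10 min pre-dose, then 15 min to 6 h. Six rats per group; mean ± SE, ANOVA.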

Row | Compound | Latency time [s]
1 | NC(=O)C1=CN(CCCC[C@H](NC(=O)[C@@H](N)Cc2ccc(O)cc2)C(=O)O)C=CC1 | 10
2 | NCCCC[C@H](NC(=O)[C@@H](N)Cc1ccc(O)cc1)C(=O)O (H-Tyr-Lys-OH) | 11
3 | CC(C)CCCC(C)C1CCC2C3CC=C4CC(OC(=O)C(CCCCN)NC(=O)[C@H](Cc5ccc(O)cc5)NC(=O)OC(C)(C)C)CCC4(C)C3CCC12C (some centres not stated) | 10
4 | CC(C)CCCC(C)C1CCC2C3CC=C4CC(OC(=O)C(CCCC[n+]5cccc(C(N)=O)c5)NC(=O)C(N)Cc5ccc(O)cc5)CCC4(C)C3CCC12C (configuration not stated) | 17
5 | CC(C)CCCC(C)C1CCC2C3CC=C4CC(OC(=O)C(CCCCN5C=CCC(C(N)=O)=C5)NC(=O)C(Cc5ccc(O)cc5)NC(=O)OC(C)(C)C)CCC4(C)C3CCC12C (configuration not stated) | 26
6 | NC(N)=NCCC[C@H](NC(=O)[C@@H](N)Cc1ccc(O)cc1)C(=O)O [KYOTORPHIN] | 11
7 | CC(C)CCCC(C)C1CCC2C3CC=C4CC(OC(=O)C(CCCC[n+]5cccc(C(N)=O)c5)NC(=O)[C@H](Cc5ccc(O)cc5)NC(=O)OC(C)(C)C)CCC4(C)C3CCC12C (some centres not stated) | 10
